Measured values from ChEMBL document CHEMBL1122297, “Stereospecific synthesis of chiral metabolites of ifosfamide and their determination in the urine” (J Med Chem, 1983).

Columns and labels:
[1] = Active metabolite of ifosfamide determined in humans; A-Active; assay type: ADME; settings: human
[2] = Metabolite of ifosfamide determined in urine; NF-Not found; assay type: ADME, tissue-based; settings: human
[3] = Portion of holoxan excreted in the form of the metabolite from 1200 mL of urine on day 3 was determined in embryonal rhabdomyosarcoma patients treated with ifosfamide; assay type: ADME; settings: human, in vivo
Method in brief: (§1)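 Patients received ifosfamide at 2 g per day for 10 days, and daily urine was collected. Urine from days 1 and 2 was dropped because it had been stored at room temperature. Solids were centrifuged off. Supernatant was examined by 31P NMR, and amounts were taken from the electronically integrated spectra.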

[4] = Portion of holoxan excreted in the form of the metabolite from 1200 mL of urine on day 7 was determined in embryonal rhabdomyosarcoma patients treated with ifosfamide; assay type: ADME; settings: human, in vivo; method in brief: as §1
[5] = Quantity of the metabolite found in the urine of the embryonal rhabdomyosarcoma patients treated with ifosfamide from 1600 mL of urine tested on day 10; assay type: ADME; settings: human; method in brief: as §1
[6] = Quantity of the metabolite found in the urine of the embryonal rhabdomyosarcoma patients treated with ifosfamide from 1500 mL of urine tested on day 9; assay type: ADME; settings: human; method in brief: as §1
[7] = Quantity of the metabolite found in the urine of the embryonal rhabdomyosarcoma patients treated with ifosfamide from 1300 mL of urine tested on day 8; assay type: ADME, tissue-based; settings: human; method in brief: as §1
[8] = Quantity of the metabolite found in the urine of the embryonal rhabdomyosarcoma patients treated with ifosfamide from 1300 mL of urine tested on day 6; assay type: ADME; settings: human; method in brief: as §1
[9] = Quantity of the metabolite found in the urine of the embryonal rhabdomyosarcoma patients treated with ifosfamide from 1700 mL of urine tested on day 5; assay type: ADME; settings: human; method in brief: as §1
[10] = Portion of holoxan excreted in the form of the metabolite from 1700 mL of urine on day 5 was determined in embryonal rhabdomyosarcoma patients treated with ifosfamide; assay type: ADME, tissue-based; settings: human, in vivo; method in brief: as §1
[11] = Portion of holoxan excreted in the form of the metabolite from 1500 mL of urine on day 9 was determined in embryonal rhabdomyosarcoma patients treated with ifosfamide; assay type: ADME, tissue-based; settings: human, in vivo; method in brief: as §1
[12] = Portion of holoxan excreted in the form of the metabolite from 1600 mL of urine on day 10 was determined in embryonal rhabdomyosarcoma patients treated with ifosfamide; assay type: ADME, tissue-based; settings: human, in vivo; method in brief: as §1
[13] = Portion of holoxan excreted in the form of the metabolite from 1300 mL of urine on day 8 was determined in embryonal rhabdomyosarcoma patients treated with ifosfamide; assay type: ADME; settings: human, in vivo; method in brief: as §1
[14] = Portion of holoxan excreted in the form of the metabolite from 2310 mL of urine on day 4 was determined in embryonal rhabdomyosarcoma patients treated with ifosfamide; assay type: ADME, tissue-based; settings: human, in vivo; method in brief: as §1
[15] = Quantity of the metabolite found in the urine of the embryonal rhabdomyosarcoma patients treated with ifosfamide from 2310 mL of urine tested on day 4; assay type: ADME; settings: human; method in brief: as §1
[16] = Quantity of the metabolite found in the urine of the embryonal rhabdomyosarcoma patients treated with ifosfamide from 1200 mL of urine tested on day 3; assay type: ADME, tissue-based; settings: human; method in brief: as §1
[17] = Portion of holoxan excreted in the form of the metabolite from 1300 mL of urine on day 6 was determined in embryonal rhabdomyosarcoma patients treated with ifosfamide; assay type: ADME; settings: human, in vivo; method in brief: as §1
[18] = Quantity of the metabolite found in the urine of the embryonal rhabdomyosarcoma patients treated with ifosfamide from 1200 mL of urine tested on day 7; assay type: ADME; settings: human; method in brief: as §1
[19] = Percent ratio of the enantiomeric form (+)R extracted from the urine of alveolar rhabdomyosarcoma patients was determined; assay type: ADME, tissue-based; settings: human
Method in brief: (§2)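 Patients were dosed with ifosfamide at 2 g per day for 10 days. Solids were centrifuged out of the urine. The supernatant was extracted with chloroform and with ethyl acetate before the enantiomeric composition was determined, because signals of parent drug and metabolite overlapped in crude concentrated urine.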

[20] = Percent ratio of the enantiomeric form (-)S extracted from the urine of alveolar rhabdomyosarcoma patients was determined; assay type: ADME, tissue-based; settings: human; method in brief: as §2
[21] = Percent ratio of the enantiomeric form (-)S extracted from the urine of embryonal rhabdomyosarcoma patients was determined; assay type: ADME, tissue-based; settings: human; method in brief: as §2
[22] = Percent ratio of the enantiomeric form (+)R extracted from the urine of embryonal rhabdomyosarcoma patients was determined; assay type: ADME; settings: human; method in brief: as §2

| Compound | Activity [1] | Activity [2] | Excretion [3] [%] | Excretion [4] [%] | Quantity [5] [mg] | Quantity [6] [mg] | Quantity [7] [mg] | Quantity [8] [mg] | Quantity [9] [mg] | Excretion [10] [%] | Excretion [11] [%] | Excretion [12] [%] | Excretion [13] [%] | Excretion [14] [%] | Quantity [15] [mg] | Quantity [16] [mg] | Excretion [17] [%] | Quantity [18] [mg] | Extraction [19] [%] | Extraction [20] [%] | further results |
| --- | --- | --- | --- | --- | --- | --- | --- | --- | --- | --- | --- | --- | --- | --- | --- | --- | --- | --- | --- | --- | --- |
| O=CCCOP(=O)(NCCCl)NCCCl | Active | Not found |  |  |  |  |  |  |  |  |  |  |  |  |  |  |  |  |  |  |  |
| O=C(O)CCOP(=O)(NCCCl)NCCCl |  |  | 39.8 | 74 | 130 | 186 | 56 | 348 | 70 | 40.2 | 100 | 61 | 61.7 | 65.5 | 62 | 70 | 91.5 | 312 |  |  |  |
| O=P1(NCCCl)NCCCO1 (stereo not drawn) |  |  | 39.8 | 74 | 320 | 310 | 338 | 434 | 258 | 40.2 | 100 | 61 | 61.7 | 65.5 | 432 | 198 | 91.5 | 348 | 72 | 28 | Extraction [21]: 55%; Extraction [22]: 45% |
| NP1(=O)OCCCN1CCCl (stereo not drawn) |  |  | 39.8 | 74 | 160 | 231 | 130 | 243 | 95 | 40.2 | 100 | 61 | 61.7 | 65.5 | 163 | 64 | 91.5 | 180 | 13 | 87 | Extraction [21]: 73%; Extraction [22]: 27% |
| O=C1CCOP(=O)(NCCCl)N1CCCl (stereo not drawn) [4-KETOIFOSFAMIDE] |  |  | 39.8 | 74 | 66 | 24 | 78 | 136 | 81 | 40.2 | 100 | 61 | 61.7 | 65.5 | 34 | 44 | 91.5 | 84 |  |  |  |
| O=P1(NCCCl)OCCC(O)N1CCCl (stereo not drawn) [ALDOIFOSFAMIDE] | Active | Not found |  |  |  |  |  |  |  |  |  |  |  |  |  |  |  |  |  |  |  |
| O=P1(NCCCl)OCCCN1CCCl (stereo not drawn) [IFOSFAMIDE] |  |  | 39.8 | 74 | 421 | 1100 | 494 | 500 | 200 | 40.2 | 100 | 61 | 61.7 | 65.5 | 442 | 348 | 91.5 | 432 | 57 | 43 | Extraction [21]: 45%; Extraction [22]: 55% |
| O=P(O)(NCCCl)NCCCl [PALIFOSFAMIDE] | Active | Not found |  |  |  |  |  |  |  |  |  |  |  |  |  |  |  |  |  |  |  |
